These results are taken from ChEMBL document CHEMBL1671853, “Decrease of atazanavir and lopinavir plasma concentrations in a boosted double human immunodeficiency virus protease inhibitor salvage regimen” (Antimicrob Agents Chemother, 2008).

Series [1] can be described thus: AUC in HIV-1 infected patient at 300 mg, po qd coadministered with 100 mg of ritonavir, po qd and NRTI. In kind it is ADME, organism-based. The settings on record: human, plasma. Put shortly: (§1)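 Retrospective steady-state TDM data from HIV-1-infected adults (n = 17 per group, matched for sex, age, ethnicity and body weight), taken after at least 2 weeks on therapy. Plasma sampled before dosing and at 1, 2, 4, 6, 9, 12 and 24 h, with food of approximately 2,500 kJ (21% fat). Drug levels measured by validated LC-MS/MS; parameters from noncompartmental analysis; geometric means (90% CI).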

Series [2] is described as follows: Cmax in HIV-1 infected patient at 300 mg, po qd coadministered with 100 mg of ritonavir, po qd and NRTI. In kind it is ADME, organism-based. Further details: dose 300 mg, route oral. The settings on record: human, in vivo. Put shortly: as §1
Series [3] in a line: Oral clearance in HIV-1 infected patient at 300 mg, po qd coadministered with 100 mg of ritonavir, po qd and NRTI. In kind it is ADME, organism-based. The settings on record: human, in vivo. Put shortly:
as §1

Series [4] in a line: Half life in HIV-1 infected patient at 300 mg, po qd coadministered with 400 mg, po bid and 100 mg, po bid of Lopinavir and ritonavir respectively. The settings on record: human, in vivo. In kind it is ADME, organism-based. In outline: as §1
Series [5] is described as follows: Half life in HIV-1 infected patient at 300 mg, po qd coadministered with 100 mg of ritonavir, po qd and NRTI. In kind it is ADME, organism-based. The settings on record: human, in vivo. In outline:
as §1

Series [6] is described as follows: Apparent oral clearance in HIV-1 infected patient at 300 mg, po qd coadministered with 400 mg, po bid and 100 mg, po bid of Lopinavir and ritonavir respectively. In kind it is ADME, organism-based. The settings on record: human, in vivo. In outline: as §1
A short description of series [7]: Cmax in HIV-1 infected patient at 300 mg, po qd coadministered with 400 mg, po bid and 100 mg, po bid of Lopinavir and ritonavir respectively. In kind it is ADME, organism-based. Details: dose 300 mg, route oral. The settings on record: human, in vivo. In outline:
as §1

Series [8] is described as follows: AUC in HIV-1 infected patient at 300 mg, po qd coadministered with 400 mg, po bid and 100 mg, po bid of Lopinavir and ritonavir respectively. In kind it is ADME, organism-based. The settings on record: human, plasma. In outline: as §1
Series [9] in a line: Apparent oral clearance in HIV-1 infected patient at 400 mg, po bid coadministered with 100 mg, po bid of ritonavir and 300 mg, po qd of atazanavir. The settings on record: human, in vivo. In kind it is ADME, organism-based. Put shortly: as §1
The nature of series [10]: Cmax in HIV-1 infected patient at 400 mg, po bid coadministered with 100 mg, po bid of ritonavir and 300 mg, po qd of atazanavir. In kind it is ADME, organism-based. Further details: dose 400 mg, route oral. The settings on record: human, in vivo. In outline: as §1
Series [11] can be described thus: Cmax in HIV-1 infected patient at 400 mg, po bid coadministered with 100 mg, po bid of ritonavir and NRTI. In kind it is ADME, organism-based. Details: dose 400 mg, route oral. The settings on record: human, in vivo. In outline: (§2)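 HIV-1-infected adults on LPV-RTV gel capsules plus NRTI (n = 17, matched pairs) at steady state after at least 2 weeks of therapy, under a standardized routine TDM protocol with food of approximately 2,500 kJ (21% fat). Plasma sampled predose and at 1, 2, 4, 6, 9 and 12 h. Concentrations by validated LC-MS/MS; noncompartmental parameters given as geometric means (90% CI).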

Series [12] can be described thus: AUC in HIV-1 infected patient at 400 mg, po bid coadministered with 100 mg, po bid of ritonavir and NRTI. In kind it is ADME, organism-based. The settings on record: human, plasma. Put shortly:
as §2

A short description of series [13]: Half life in HIV-1 infected patient at 400 mg, po bid coadministered with 100 mg, po bid of ritonavir and 300 mg, po qd of atazanavir. The settings on record: human, in vivo. In kind it is ADME, organism-based. Put shortly:
as §1

Series [14] in a line: Half life in HIV-1 infected patient at 400 mg, po bid coadministered with 100 mg, po bid of ritonavir and NRTI. In kind it is ADME, organism-based. The settings on record: human, in vivo. Put shortly: as §2
Series [15] is described as follows: Apparent oral clearance in HIV-1 infected patient at 400 mg, po bid coadministered with 100 mg, po bid of ritonavir with NRTI. The settings on record: human, in vivo. In kind it is ADME, organism-based. Put shortly: as §2
The nature of series [16]: AUC in HIV-1 infected patient at 400 mg, po bid coadministered with 100 mg, po bid of ritonavir and 300 mg, po qd of atazanavir. In kind it is ADME, organism-based. The settings on record: human, plasma. Put shortly:
as §1

Series [17] deals with Homo sapiens. As to the kind of experiment: Apparent oral clearance in HIV-1 infected patient at 100 mg, po qd coadministered with 300 mg, po qd of atazanavir and NRTI. The settings on record: in vivo.
Series [18] is described as follows: Half life in HIV-1 infected patient at 100 mg, po bid coadministered with 400 mg, po bid of Lopinavir and NRTI. The settings on record: human, in vivo.
Series [19] in a line: Half life in HIV-1 infected patient at 100 mg, po bid coadministered with 300 mg, po qd of atazanavir and NRTI. The settings on record: human, in vivo.
Series [20] in a line: Cmax in HIV-1 infected patient at 100 mg, po bid coadministered with 400 mg, po bid of Lopinavir and 300 mg, po qd of atazanavir. In kind it is ADME, organism-based. Details: dose 100 mg, route oral. The settings on record: human, in vivo. Put shortly:
as §1

Series [21] is described as follows: Cmax in HIV-1 infected patient at 100 mg, po qd coadministered with 300 mg, po qd of atazanavir and NRTI. The settings on record: human, in vivo.
A short description of series [22]: AUC in HIV-1 infected patient at 100 mg, po bid coadministered with 400 mg, po bid of Lopinavir and 300 mg, po qd of atazanavir. In kind it is ADME, organism-based. The settings on record: human, plasma. Put shortly: as §1
Series [23] relates to Homo sapiens. As to the kind of experiment: Apparent oral clearance in HIV-1 infected patient at 100 mg, po bid coadministered with 400 mg, po bid of Lopinavir and NRTI. In kind it is ADME, organism-based. The settings on record: in vivo. In outline: as §2
Series [24] in a line: AUC in HIV-1 infected patient at 100 mg, po bid coadministered with 400 mg, po bid of Lopinavir and NRTI. In kind it is ADME, organism-based. The settings on record: human, plasma. In outline: as §2
A short description of series [25]: AUC in HIV-1 infected patient at 100 mg, po qd coadministered with 300 mg, po qd of atazanavir and NRTI. The settings on record: human, plasma.
Series [26] is described as follows: Cmax in HIV-1 infected patient at 100 mg, po bid coadministered with 400 mg, po bid of Lopinavir and NRTI. The settings on record: human, in vivo. In kind it is ADME, organism-based. Details: dose 100 mg, route oral. In outline:
as §2

Structures are written as SMILES.

On to `COC(=O)N[C@H](C(=O)N[C@@H](Cc1ccccc1)[C@@H](O)CN(Cc1ccc(-c2ccccn2)cc1)NC(=O)[C@@H](NC(=O)OC)C(C)(C)C)C(C)(C)C` [ATAZANAVIR], for which the AUC (as a rule, the area under the concentration-time curve, a measure of exposure) in [1] was determined as 30300 ng·h/mL; in series [8], 26400 ng·h/mL. Moreover, the values for the Cmax in series [2] and in series [7] were 2740 ng/mL and 2260 ng/mL, respectively. Besides, the CL/F – broadly, clearance divided by bioavailability, as obtained after extravascular dosing – in series [3] was 154 mL/min; in series [6], 185 mL/min. Besides, the results for the half-life in series [4] and in [5] were 7.79 h and 7.21 h, respectively.

With `Cc1cccc(C)c1OCC(=O)N[C@@H](Cc1ccccc1)[C@@H](O)C[C@H](Cc1ccccc1)NC(=O)[C@H](C(C)C)N1CCCNC1=O` [LOPINAVIR], the CL/F in series [9] was 133 mL/min; in [15], 99 mL/min. Further, the values for the Cmax in series [10] and in series [11] were 5250 ng/mL and 6850 ng/mL, respectively. Also, the AUC was determined as 59700 ng·h/mL in [12] and 48500 ng·h/mL in [16]. Besides, the half-life (in general, how long it takes for the measured level to halve) in [13] is 6.56 h; in series [14], 8.21 h.

Take `CC(C)c1nc(CN(C)C(=O)N[C@H](C(=O)N[C@@H](Cc2ccccc2)C[C@H](O)[C@H](Cc2ccccc2)NC(=O)OCc2cncs2)C(C)C)cs1` [RITONAVIR]: the CL/F in the series with Homo sapiens [17] turned out to be 199 mL/min; with Homo sapiens [23], 440 mL/min. Also, the half-life in series [18] is 4.03 h; in [19], 4.58 h. The Cmax (as a rule, the maximum level reached in the sampled fluid or tissue) in series [20] stood at 468 ng/mL; in series [21], 869 ng/mL; in [26], 525 ng/mL. The AUC in [22] came out at 3290 ng·h/mL; in series [24], 3580 ng·h/mL; in series [25], 7770 ng·h/mL.
